Assay outcomes: PubChem BioAssay, The Scripps Research Institute Molecular Screening Center
The list is not random: actives were taken first. Their share in the collection is about 3.9%.
TAAR1 agonist = agonists of human TAAR1; Q96RJ0; CHO RD-HGA16 TAAR1, Fluo-8 calcium fluorescence; vehicle wells 0%, saturating PEA agonist 100%; activation, % at 3 µM; 360,000 tested, 0.99% active; AID 624467;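 active = activation above the mean activation of all test compounds in the run plus 3 SD, cut at about 38% in these data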
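Benchmarks: low control DMSO, high control PEA (EC100); System: CHO RD-HGA16 cells carrying human TAAR1 plus Gα16; Detection: Fluo-8 fluorescence, 5 s baseline then 140 s kinetic read; Schedule: 17-24 h plating, Fluo-8 75 min 37 °C, 30 min RT; Read-out basis: % activation from peak over basal fluorescence ratio, DMSO-to-PEA scaled.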
OX1R antag-1 = OX1R (human) antagonism. O43613. inhibition, % at 6.6 µM. 330,000 tested, 1.8% active. OX1R-expressing cells, FRET antagonist read-out; in the data active = inhibition mostly above about 38%, no sharp cut-off; inactive = mostly below about 40%;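 also: 0% = agonist challenge alone and 100% = reference antagonist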
Target sequence (O43613 whole entry, looked up): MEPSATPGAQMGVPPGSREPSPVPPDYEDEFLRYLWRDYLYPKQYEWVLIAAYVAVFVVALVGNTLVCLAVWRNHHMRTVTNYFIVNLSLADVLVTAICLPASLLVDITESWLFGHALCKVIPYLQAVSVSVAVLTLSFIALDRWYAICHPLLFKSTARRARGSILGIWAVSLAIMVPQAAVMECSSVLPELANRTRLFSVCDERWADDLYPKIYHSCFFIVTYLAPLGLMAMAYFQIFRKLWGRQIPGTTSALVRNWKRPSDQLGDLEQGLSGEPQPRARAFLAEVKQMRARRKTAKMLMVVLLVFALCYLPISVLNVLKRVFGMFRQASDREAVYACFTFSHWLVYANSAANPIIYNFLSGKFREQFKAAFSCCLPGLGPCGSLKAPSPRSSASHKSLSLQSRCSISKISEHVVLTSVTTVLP
CHO parental Ca = counter-screen: ATP calcium response change in parental CHO cells | parental CHO-K1, ATP-induced calcium, Fluo-8 fluorescence | inhibition, % at 5.6 µM | 330,000 tested, 0.63% active | AID 463079;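 active = inhibition above that plate's mean sample inhibition plus 3 SD, cut at about 26% in these data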;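 also: 0% = ATP-challenged DMSO wells and 100% = DMSO wells without ATP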
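Test system: untransfected parental CHO cell line; also added: ATP stimulus; dosing: 5.6 µM, single dose; signal: calcium-sensitive Fluo-8 fluorescence; measure: percent inhibition of ATP-evoked calcium rise, normalized to controls; benchmarks: low control ATP plus DMSO, high control DMSO only; replication: one well per compound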
OX1R antag-2 = antagonists of human orexin 1 receptor. O43613. inhibition, % at 5 µM. CHO/OX1R cells, Fluo-8 calcium fluorescence, orexin A. AID 434989. 330,000 tested, 0.43% active;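 active = inhibition above its plate's threshold, mean inhibition of all tested compounds on the plate plus 3 SD, cut at about 37% in these data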;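 also: 0% = orexin A challenge wells and 100% = SB-334867-A antagonist wells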
TAAR1 antagonist = human TAAR1 antagonism; CHO RD-HGA16 TAAR1, Fluo-8 calcium fluorescence, antagonist; Q96RJ0; inhibition, % at 3 µM; AID 624466; 360,000 tested, 1.5% active;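 active = inhibition above a per-plate cutoff, the mean inhibition of test compounds on that plate plus 3 SD, cut at about 49% in these data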;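 also: 0% = DMSO plus EC80 beta-PEA response and 100% = DMSO alone without agonist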
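Test system – hTAAR1-expressing CHO RD-HGA16 cells, Gα16-coupled · Reagent – β-PEA at EC80 concentration, post-compound challenge · Compound dosing – 3 µM, single point · Timing – 140 s kinetic read after compound, 140 s after agonist · Detection – Fluo-8 intracellular calcium dye fluorescence, real-time kinetic reads · Control set – DMSO and EC80 PEA controls · Repeats – n of 1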
* marks the source's active call; other numbers are inactive results; . = no result shown; + = active, no number.

SMILES | TAAR1 agonist | OX1R antag-1 | CHO parental Ca | OX1R antag-2 | TAAR1 antagonist
Oc1ccc(Cl)cc1CNCc1ccc(Cl)nc1 | 40* | -3 | -14 | -15 | 12
C=CCOc1ccc(/C=C2/C(=O)ON=C2C)cc1OC | 38* | 6 | -14 | -23 | 18
Cc1cccc(OCCCC(=O)Nc2ccc(N3CCCCC3)cc2)c1 | 73* | 4 | -11 | -7 | 64*
COc1cccc(NC(=O)C(=O)N/N=C/c2cc(C)n(-c3ccc(Cl)c(Cl)c3)c2C)c1 | -1 | 9 | -6 | 1 | 14
O=c1cc(CN2CCN(c3ccccc3)CC2)c2ccccc2o1 | 3 | . | . | . | -7
CC(C)OP(=O)(Nc1cccc2ccccc12)OC(C)C | 7 | 8 | -12 | -14 | -17
O=C(OCCN1C(=O)c2cccc3c(N4CCOCC4)ccc(c23)C1=O)c1ccc(Cl)cc1Cl | 27 | 10 | 22 | 5 | 38
CN(Cc1ccccc1)C(=O)c1[nH]cnc1C(=O)Nc1cccc(Cl)c1 | 2 | 4 | -28 | -19 | 9
CCCCC(CC)CN=C(N)NC(N)=NCCCCCCN=C(N)NC(N)=NCC(CC)CCCC (stereo not given) | . | 34 | 84* | 79* | .
OCCN=c1cc(-c2ccccc2)oc2ccc(Cl)cc12 | . | 47* | -17 | -38 | .
N#C/C(=C/c1ccncc1)c1nc2ccccc2s1 | 4 | 15 | 44* | 51* | -1
COc1ccc(/C=N/NC(=O)c2cc3c(OC)ccc(OC)c3[nH]2)cc1O | 6 | 62* | -14 | -9 | 4
Cc1cc(OCC(=O)Nc2ccncc2)ccc1Cl | 9 | 35 | 30* | 3 | -1
COc1ccc(C(C)NC(=O)c2cccc([N+](=O)[O-])c2)cc1OC (stereo not given) | 1 | 23 | -7 | -23 | -3
O=C(Nc1ncccn1)c1ccc([N+](=O)[O-])cc1Cl | 3 | 35 | 6 | -6 | -7
Cc1ncc(CO)c(/C=N/NC(=O)c2ccc(O)cc2)c1O | 1 | 3 | 0 | 6 | -13
COc1ccc2c(c1)nc(-c1cccc(Br)c1)c(=O)n2C(c1ccccn1)c1nc2ccccc2[nH]1 (stereo not given) | -1 | . | . | . | 0
O=C(O)CCc1ccc(S(=O)(=O)Nc2cc(C(F)(F)F)ccc2N2CCCC2)cc1 | 2 | . | . | . | 3
O=C(Nc1ccccc1N1CCOCC1)c1ccc(Br)o1 | 12 | 15 | -16 | -22 | 10
CSCCC1NC(=O)N(CC(=O)Nc2ccc3c(c2)OCCO3)C1=O (stereo not given) | 10 | 7 | -3 | -8 | 7
S=c1[nH]nc(C2CCCCC2)n1/N=C/c1ccc(Cl)cc1 | -3 | -4 | -15 | -17 | -36
CN(C)c1ccc(/C=C/C(=O)c2cccnc2)cc1 | 32 | 4 | 49* | 68* | 9
CN(C)C(CNC(=O)c1cccc(S(=O)(=O)N2CCN(c3ccc(F)cc3)CC2)c1)c1ccccc1 (stereo not given) | 12 | . | . | . | 5
OC(CNc1nc(-c2cccnc2)nc2ccccc12)c1ccccc1 (stereo not given) | 13 | 35 | -12 | -19 | 49*
CCOC(=O)c1ccc(NC(=O)CCc2nc(-c3ccc(Cl)cc3)no2)cc1 | 16 | 18 | 47* | 45* | 26
SMILES | TAAR1 agonist | OX1R antag-1 | CHO parental Ca | OX1R antag-2 | TAAR1 antagonist
Cc1ccc2nc(SCc3nc4c(cnn4-c4ccccc4)c(=O)[nH]3)[nH]c2c1 | 13 | 90* | 39* | 80* | 44
Cc1cccc(C)c1OCC(O)CN (stereo not given) | 41* | 17 | -13 | -9 | -16
Cc1ccc(C(=O)NCCc2nnc3ccc(SCC(=O)Nc4nnc(C)s4)nn23)cc1 | 0 | . | . | . | -5
CN(C)P(=O)(Nc1cccc2ccccc12)Nc1cccc2ccccc12 | 9 | 59* | -8 | 32 | 1
CCn1c(SCC(=O)Nc2nc(C)c(C)s2)nc2cccnc21 | 5 | 75* | -23 | 3 | 9
O=C(NCCNc1ccc([N+](=O)[O-])cc1C(F)(F)F)c1ccccc1F | 3 | 42 | 42* | 27 | 16
CC(C)C[C@@H]1COc2cc(N3CCOCC3)ccc2S(=O)(=O)N1 | 0 | . | . | . | 20
COc1ccc(S(=O)(=O)NCCc2ccc(F)cc2)cc1 | -1 | 12 | 1 | -13 | -6
COc1cccc(CNC(=O)CCS(=O)(=O)c2cccc3nonc23)c1 | 11 | 59* | -16 | -14 | -14
COCCN1C[C@@H](CO)O[C@@H](n2cnc3c(NCc4ccncc4)ncnc32)C1 | 0 | . | . | . | -5
c1ccc(NCc2nc3ccccc3n2CCOc2ccccc2)cc1 | 1 | 68* | -20 | 12 | 2
CCCC(=O)c1ccc(N2CCN(C(=O)c3ccccc3Br)CC2)c(F)c1 | 15 | 41 | 52* | 32 | 13
COc1ccc2c(c1)c1nnc(SCC(=O)NC3CC3)nc1n2C | -2 | 85* | -10 | -11 | 6
CCCN(CCC)CCNC(=O)C1CCN(S(=O)(=O)c2cccc3nsnc23)CC1 | 0 | 43* | -5 | -6 | -6
O=Nc1c(O)n(Cc2ccc(Cl)cc2Cl)c2ccccc12 | 10 | 16 | 87* | 24 | -25
COc1ccc2c(c1OC)C(=O)N1c3ccccc3C(=O)N(c3ccccc3F)C21 (stereo not given) | 18 | 48 | -28 | -18 | 66*
CC1CCN(C(=O)C2CCN(S(=O)(=O)c3cccc4nsnc34)CC2)CC1 | 8 | 28 | -17 | -14 | 9
NC(=O)c1nsc(C(=O)N(Cc2ccccc2F)C(C(=O)NCC2CCCO2)c2ccc(F)cc2)c1N (stereo not given) | 9 | 17 | -13 | -11 | 22
CC(=O)Nc1ccc(S(=O)(=O)NCCC(=O)NCc2ccco2)cc1 | 3 | . | . | . | -21
CN(CC(=O)Nc1cccc(S(=O)(=O)N2CCOCC2)c1)CC(=O)Nc1ccc(Cl)c(C(F)(F)F)c1 | 29 | 25 | 49* | 38 | 31
O=C(CSc1nnc(SCc2ccccc2)s1)N/N=C/c1c[nH]c2ccccc12 | 5 | . | . | . | 0
COC(=O)N1C[C@H](OC(=O)c2ccc(-c3ccccc3)cc2)[C@H]2C[C@@H]1c1ccccc1O2 | 0 | . | . | . | -16
Cc1cc(NC(=O)c2cccc(Br)c2)n[nH]1 | 4 | 25 | -4 | -10 | 2
O=C(Nc1nc2ccccc2s1)C1CCCN1S(=O)(=O)c1ccc(Cl)cc1 (stereo not given) | 4 | 54* | -25 | 0 | -14
CCCCN(C)CCNC(=O)C1CCN(S(=O)(=O)c2cccc3nsnc23)CC1 | 0 | 49* | -12 | -3 | -13
